Experiments:
Assay type in all cases: in vivo, Drosophila melanogaster
[1] = test system: Tip60-RNAi knockdown Drosophila larvae; settings: oral in food; for Performance in rescuing locomotor defects (in words): compared to CTB
[2] = test system: Tip60-RNAi-2 Drosophila larvae; assay: Larval locomotor assay in second Tip60-RNAi line; settings: 100 uM, line crossing in 30 seconds
Summary of the method: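 elavC155-Gal4 × UAS-Tip60 RNAi-2 progeny (w1118 background) are reared from hatching on food containing the test compound in DMSO (final DMSO ≤0.01%) or vehicle. Wandering third-instar larvae are rinsed and placed on a 2.5% agar plate over a 0.5 cm × 0.5 cm grid. After 1 min acclimation, head line crossings are counted over 30 s. Analysis is one-way ANOVA with Dunnett's comparisons.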

[3] = test system: AD-associated APP Drosophila third-instar larvae; assay: Larval locomotor assay in AD-associated APP model
Summary of the method: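 elavC155-Gal4/UAS-APP larvae (w1118 background), with parental crosses set on food containing the test compound in DMSO (final DMSO ≤0.01%) or DMSO alone, so larvae feed from hatching. Wandering third instars of either sex are rinsed in distilled water, placed on 2.5% agar over a 0.5 cm grid, and acclimated 1 min. Read-outs are speed (mm/s, video tracking) and head line crossings in 30 s. Analysis is one-way ANOVA with Dunnett's test.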

Cn1cc(C(=O)COc2ccccc2C(=O)Nc2ccc(Cl)c(C(F)(F)F)c2)cn1 [C1, N-[4-chloro-3-(trifluoromethyl)phenyl]-2-[2-(1-methyl-1H-pyrazol-4-yl)-2-oxoethoxy]benzamide]
Performance in rescuing locomotor defects (in words) [1]: low-performing

COC(=O)CCC(=O)COc1ccccc1C(=O)Nc1ccc(Cl)c(C(F)(F)F)c1 [C2, Methyl 5-(2-{[4-chloro-3-(trifluoromethyl)phenyl]carbamoyl}phenoxy)-4-oxopentanoate]
Performance in rescuing locomotor defects (in words) [1]: highest performers
Rescue of locomotor deficits (in words) [2]: rescued locomotor deficits
Sustained effects to complete the assay and reach the wall (in words) [3]: sustained effects
Concentration significantly rescuing larval locomotor ability ([3]; oral in food): ≥ 50 µM

O=C(Nc1ccc(Cl)c(C(F)(F)F)c1)c1ccccc1OCC(=O)N1CCNC1=O [C4, N-[4-Chloro-3-(trifluoromethyl)phenyl]-2-[2-oxo-2-(2-oxo-1-imidazolidinyl)ethoxy]benzamide]
Performance in rescuing locomotor defects (in words) [1]: no effect

CCOCCC(O)COc1ccccc1C(=O)Nc1ccc(Cl)c(C(F)(F)F)c1 (stereo not shown) [C5, N-[4-Chloro-3-(trifluoromethyl)phenyl]-2-(4-ethoxy-2-hydroxybutoxy)benzamide]
Performance in rescuing locomotor defects (in words) [1]: highest performers

CC(C)CNC(=O)COc1ccccc1C(=O)Nc1ccc(Cl)c(C(F)(F)F)c1 [C6, N-[4-Chloro-3-(trifluoromethyl)phenyl]-2-[2-(isobutylamino)-2-oxoethoxy]benzamide]
Performance in rescuing locomotor defects (in words) [1]: low-performing

O=C(Nc1ccc(Cl)c(C(F)(F)F)c1)c1ccccc1OCC(=O)C1CCOCC1 [C7, N-[4-Chloro-3-(trifluoromethyl)phenyl]-2-[2-oxo-2-(tetrahydro-2H-pyran-4-yl)ethoxy]benzamide]
Performance in rescuing locomotor defects (in words) [1]: low-performing

CNC(=O)NC(=O)COc1ccccc1C(=O)Nc1ccc(Cl)c(C(F)(F)F)c1 [C8, N-[4-Chloro-3-(trifluoromethyl)phenyl]-2-{2-[(methylcarbamoyl)amino]-2-oxoethoxy}benzamide]
Performance in rescuing locomotor defects (in words) [1]: highest performers

COC(=O)CNC(=O)COc1ccccc1C(=O)Nc1ccc(Cl)c(C(F)(F)F)c1 [C9, Methyl N-[(2-{[4-chloro-3-(trifluoromethyl)phenyl]carbamoyl}phenoxy)acetyl]glycinate]
Performance in rescuing locomotor defects (in words) [1]: low-performing

O=C(COc1ccccc1C(=O)Nc1ccc(Cl)c(C(F)(F)F)c1)NCC1CC1 [C10, N-[4-Chloro-3-(trifluoromethyl)phenyl]-2-{2-[(cyclopropylmethyl)amino]-2-oxoethoxy}benzamide]
Performance in rescuing locomotor defects (in words) [1]: low-performing

CCOc1ccccc1C(=O)Nc1ccc(Cl)c(C(F)(F)F)c1 [CTB, N-[4-chloro-3-(trifluoromethyl)phenyl]-2-ethoxybenzamide, reference compound]
Rescue of locomotor ability (in words) ([1]; 10 to 100 μM): significant rescue
